In test [1] the target is T1, 14-3-3γ (Homo sapiens, UniProt P61981).
T1 sequence (P61981 1-247): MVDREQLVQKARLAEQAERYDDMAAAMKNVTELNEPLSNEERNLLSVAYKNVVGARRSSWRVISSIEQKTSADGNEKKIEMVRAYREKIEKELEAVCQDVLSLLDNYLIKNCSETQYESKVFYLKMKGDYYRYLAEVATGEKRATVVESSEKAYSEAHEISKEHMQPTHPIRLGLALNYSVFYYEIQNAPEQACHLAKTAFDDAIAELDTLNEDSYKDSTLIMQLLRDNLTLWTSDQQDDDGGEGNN
As to the kind of experiment: AlphaScreen direct binding of biotin-pS259-Raf-1 to GST-14-3-3γ. To be noted: increasing GST-14-3-3γ and biotin-pS259-Raf-1 with both beads. Summed up: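 Biotinylated pS259-Raf-1 peptide (LSQRSTpSTPNVHM) was titrated with purified GST-14-3-3γ; Z' runs used 100 nM peptide. Anti-GST acceptor beads were added and incubated 30 min, then streptavidin donor beads for 1.5 h. Luminescence was read under dim light. Background wells held one binding component.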
A general note: Alpha assays give light when donor and acceptor beads are brought close together.

Test [2] concerns the target T1, 14-3-3γ. The test is described as follows: AlphaScreen direct binding of GST-R18 to biotin-14-3-3γ. To be noted: GST-R18 5 nM to 500 nM; biotin-14-3-3γ 5 nM or 10 nM. The gist of the method:
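His-14-3-3γ expressed in E. coli BL21(DE3), Ni2+-column purified, desalted, then biotinylated with sulfo-NHS-LC-biotin. GST-R18 expressed in E. coli. Anti-GST acceptor beads added, then streptavidin donor beads 30 min later. Read after 1.5 h at room temperature under dim light. Background wells held one component. Triplicate, mean ± SD.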

The target of test [3] is GST-14-3-3γ (UniProt P61981). The test is described as follows: AlphaScreen or HTRF.
The target in test [4] is biotinylated His-14-3-3γ (UniProt P61981). The test is described as follows: AlphaScreen or HTRF.
Another test deals with 14-3-3 proteins. The note with it: cited from earlier work.
Test [5] concerns the target T2, biotinylated His-14-3-3γ (UniProt P61981 1-247, biotin (EZ-Link sulfo-NHS-LC-biotin; sites not stated)).
T2 sequence (looked up): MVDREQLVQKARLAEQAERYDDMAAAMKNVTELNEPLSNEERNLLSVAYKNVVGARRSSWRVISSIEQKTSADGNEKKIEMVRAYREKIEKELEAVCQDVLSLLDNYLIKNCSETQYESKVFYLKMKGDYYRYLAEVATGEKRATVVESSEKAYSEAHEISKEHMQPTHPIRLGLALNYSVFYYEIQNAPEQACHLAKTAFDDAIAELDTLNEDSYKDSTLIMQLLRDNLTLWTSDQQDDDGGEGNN
The test is described as follows: AlphaScreen or HTRF.

Test [6] deals with T3, GST-14-3-3γ (UniProt P61981 1-247).
T3 sequence (looked up): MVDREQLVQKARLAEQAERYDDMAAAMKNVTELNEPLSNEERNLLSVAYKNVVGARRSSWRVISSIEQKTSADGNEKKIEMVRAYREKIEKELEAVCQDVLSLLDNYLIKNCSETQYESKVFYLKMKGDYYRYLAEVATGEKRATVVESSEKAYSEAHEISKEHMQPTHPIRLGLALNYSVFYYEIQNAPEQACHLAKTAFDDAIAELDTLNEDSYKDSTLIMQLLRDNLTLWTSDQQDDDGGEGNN
As to the kind of experiment: AlphaScreen or HTRF.

Here are results for five molecules from article PMC2803432 (Current Chemical Genomics, 2008).

Residues, ends and D or L forms follow the SMILES beside them. No end group written: not given here.

As usually defined, the IC50 is the concentration that inhibits the measured activity by half. Read a high IC50 as a need for much substance.

For the molecule “Biotin-LSQRSTpSTPNVHM [biotin-pS259-Raf-1]”, the “Alpha signal with increasing concentration (in words)” value on 14-3-3γ [1] is “dose-dependent increase in Alpha signal”.

For the molecule “GST-R18: GST-tagged R18 protein-peptide fusion, purified from bacterial cells (PHCVPRDLSWLDLEANMCLP; cysteine pairing not given here; also: GST tag fused, end not given here)”, the “Alpha signal with increasing concentration (in words)” value with 14-3-3γ [2] was “induced the robust production of Alpha signal in a dose-dependent manner”.

As to pS967-ASK1 peptide, the figures for the IC50 with GST-14-3-3γ [3] and in the test with biotinylated His-14-3-3γ [4] were 535 nM and 549 nM, respectively.

Regarding `CSCC[C@H](NC(=O)[C@H](CC(N)=O)NC(=O)[C@H](C)NC(=O)[C@H](CCC(=O)O)NC(=O)[C@H](CC(C)C)NC(=O)[C@H](CC(=O)O)NC(=O)[C@H](CC(C)C)NC(=O)[C@H](Cc1c[nH]c2ccccc12)NC(=O)[C@H](CO)NC(=O)[C@H](CC(C)C)NC(=O)[C@H](CC(=O)O)NC(=O)[C@H](CCCNC(=N)N)NC(=O)[C@@H]1CCCN1C(=O)[C@@H](NC(=O)[C@H](CS)NC(=O)[C@H](Cc1c[nH]cn1)NC(=O)[C@@H]1CCCN1)C(C)C)C(=O)N[C@@H](CS)C(=O)N[C@@H](CC(C)C)C(=O)N1CCC[C@H]1C(=O)O` [R18] (H-PHCVPRDLSWLDLEANMCLP-OH; N-terminus and C-terminus assumed), the “effect of GST fusion on efficacy of R18 for 14-3-3 binding” value in the test on 14-3-3 proteins (GST fusion of R18, ref [10]) is on record as “no detectable effect on the efficacy of R18 for 14-3-3 binding”. Also, in the test on 14-3-3 proteins (ref [17]), the “competition with natural proteins for binding of 14-3-3 (in words)” value is recorded as “can effectively compete with other natural proteins for the binding of 14-3-3 proteins”. The “affinity for 14-3-3 proteins (in words)” value with 14-3-3 proteins (unphosphorylated peptide from phage display, ref [10]) was “exhibits a high affinity for 14-3-3 proteins”.

For PHCVPRDLSWLDLEANMCLP [untagged R18 peptide], the IC50 with biotinylated His-14-3-3γ [5] worked out at 28 ± 1.1 nM; in the test with GST-14-3-3γ [6] it was 35.7 ± 1.1 nM.
